The source made the active and inactive calls. The rule behind the calls is not given here.
Assays:
[1] = Octanol-water partition coefficient, log P of the compound at 5 mg/20 ml after 30 mins by spectrophotometric analysis; assay type: physicochemical
Summary of the method: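 Octanol and water (pH 6), 20 mL each, stirred 30 min at 25 °C, then centrifuged 10 min at 4,000 rpm. Compound concentration in each phase measured spectrophotometrically at 360 nm. LogP = log of the octanol/water concentration ratio.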

Epidermophyton floccosum [2] = assay: Antifungal activity against Epidermophyton floccosum (Hartz) Langeron and Milochevitch CBS 358.93 assessed as growth inhibition at 20 ug/ml measured on day 7 by sabouraud dextrose agar diffusion method relative to control; assay type: functional
Summary of the method: (§1)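 Dermatophyte strains kept on Sabouraud dextrose agar slants. Mycelium disks (10 mm) from a stationary-phase culture grown at 26 ± 1 °C on cellophane over SDA to log phase, then moved onto SDA containing compound added from DMSO stock at 45 °C (final DMSO 0.1%; DMSO-only controls). Colony diameter measured daily for 7 days. % inhibition = (dex − dex')/dex × 100. Three replicates per concentration; mean of three independent experiments.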

Trichophyton rubrum [3] = assay: Antifungal activity against Trichophyton rubrum (Castellani) Sabouraud IHME 4321 assessed as growth inhibition at 20 ug/ml measured on day 7 by sabouraud dextrose agar diffusion method relative to control; assay type: functional; conditions: (Castellani) Sabouraud IHME 4321, 168 h, read-out: GI; summary of the method: as §1
Trichophyton tonsurans [4] = assay: Antifungal activity against Trichophyton tonsurans Malmsten CBS 483.76 assessed as growth inhibition at 20 ug/ml measured on day 7 by sabouraud dextrose agar diffusion method relative to control; assay type: functional; conditions: Malmsten CBS 483.76, 168 h, read-out: GI; summary of the method: as §1
Trichophyton violaceum [5] = assay: Antifungal activity against Trichophyton violaceum Malmsten CBS 459.61 assessed as growth inhibition at 20 ug/ml measured on day 7 by sabouraud dextrose agar diffusion method relative to control; assay type: functional; conditions: Malmsten CBS 459.61, 168 h, read-out: GI; summary of the method: as §1
[6] = system: Trichophyton mentagrophytes; assay: Antifungal activity against Trichophyton mentagrophytes (Robin) Blanchard CBS 160.66 assessed as growth inhibition at 20 ug/ml measured on day 7 by sabouraud dextrose agar diffusion method relative to control; assay type: functional; conditions: (Robin) Blanchard CBS 160.66, 168 h, read-out: GI; summary of the method: as §1
Nannizzia gypsea [7] = assay: Antifungal activity against Microsporum gypseum (Bodin) Guiart and Grigorakis IHME 3999 assessed as growth inhibition at 20 ug/ml measured on day 7 by sabouraud dextrose agar diffusion method relative to control; assay type: functional; conditions: (Bodin) Guiart and Grigorakis IHME 3999, 168 h, read-out: GI; summary of the method: as §1
Paraphyton cookei [8] = assay: Antifungal activity against Nannizzia cajetani Ajello CBS 495.70 assessed as growth inhibition at 20 ug/ml measured on day 7 by sabouraud dextrose agar diffusion method relative to control; assay type: functional; conditions: Ajello CBS 495.70, 168 h, read-out: GI; summary of the method: as §1
[9] = Antifungal activity against Microsporum canis Bodin CBS 4727 assessed as growth inhibition at 20 ug/ml measured on day 7 by sabouraud dextrose agar diffusion method relative to control; assay type: functional; summary of the method: as §1
Nannizzia gypsea [10] = assay: Antifungal activity against Nannizzia gypsea (Bodin) Guiart et Grigoraki CBS 286.63 assessed as growth inhibition at 20 ug/ml measured on day 7 by sabouraud dextrose agar diffusion method relative to control; assay type: functional; conditions: (Bodin) Guiart et Grigoraki CBS 286.63, 168 h, read-out: GI; summary of the method: as §1
Epidermophyton floccosum [11] = assay: Antifungal activity against Epidermophyton floccosum (Hartz) Langeron and Milochevitch CBS 358.93 assessed as growth inhibition at 100 ug/ml measured on day 7 by sabouraud dextrose agar diffusion method relative to control; assay type: functional; summary of the method: as §1
Trichophyton rubrum [12] = assay: Antifungal activity against Trichophyton rubrum (Castellani) Sabouraud IHME 4321 assessed as growth inhibition at 100 ug/ml measured on day 7 by sabouraud dextrose agar diffusion method relative to control; assay type: functional; conditions: (Castellani) Sabouraud IHME 4321, 168 h, read-out: GI; summary of the method: as §1
Trichophyton tonsurans [13] = assay: Antifungal activity against Trichophyton tonsurans Malmsten CBS 483.76 assessed as growth inhibition at 100 ug/ml measured on day 7 by sabouraud dextrose agar diffusion method relative to control; assay type: functional; conditions: Malmsten CBS 483.76, 168 h, read-out: GI; summary of the method: as §1
Trichophyton violaceum [14] = assay: Antifungal activity against Trichophyton violaceum Malmsten CBS 459.61 assessed as growth inhibition at 100 ug/ml measured on day 7 by sabouraud dextrose agar diffusion method relative to control; assay type: functional; conditions: Malmsten CBS 459.61, 168 h, read-out: GI; summary of the method: as §1
[15] = system: Trichophyton mentagrophytes; assay: Antifungal activity against Trichophyton mentagrophytes (Robin) Blanchard CBS 160.66 assessed as growth inhibition at 100 ug/ml measured on day 7 by sabouraud dextrose agar diffusion method relative to control; assay type: functional; conditions: (Robin) Blanchard CBS 160.66, 168 h, read-out: GI; summary of the method: as §1
Nannizzia gypsea [16] = assay: Antifungal activity against Microsporum gypseum (Bodin) Guiart and Grigorakis IHME 3999 assessed as growth inhibition at 100 ug/ml measured on day 7 by sabouraud dextrose agar diffusion method relative to control; assay type: functional; conditions: (Bodin) Guiart and Grigorakis IHME 3999, 168 h, read-out: GI; summary of the method: as §1
Paraphyton cookei [17] = assay: Antifungal activity against Nannizzia cajetani Ajello CBS 495.70 assessed as growth inhibition at 100 ug/ml measured on day 7 by sabouraud dextrose agar diffusion method relative to control; assay type: functional; conditions: Ajello CBS 495.70, 168 h, read-out: GI; summary of the method: as §1
[18] = Antifungal activity against Microsporum canis Bodin CBS 4727 assessed as growth inhibition at 100 ug/ml measured on day 7 by sabouraud dextrose agar diffusion method relative to control; assay type: functional; summary of the method: as §1
Nannizzia gypsea [19] = assay: Antifungal activity against Nannizzia gypsea (Bodin) Guiart et Grigoraki CBS 286.63 assessed as growth inhibition at 100 ug/ml measured on day 7 by sabouraud dextrose agar diffusion method relative to control; assay type: functional; conditions: (Bodin) Guiart et Grigoraki CBS 286.63, 168 h, read-out: GI; summary of the method: as §1
[20] = biological target: Nuclear factor NF-kappa-B complex (Homo sapiens) (UniProt Q00653+P19838+Q04206); assay: Inhibition of NF-kappaB (unknown origin)/32P-labeled oligonucleotide interaction at 0.1 to 10 mM after 20 mins by electrophoretic mobility shift assay; assay type: protein-complex assay
Summary of the method: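 Probe was a double-stranded 32P-labelled oligonucleotide (0.25 ng) in buffer of 10% glycerol, 0.05% NP-40, 10 mM Tris-HCl pH 7.5, 50 mM NaCl, 0.5 mM DTT and 10 mM MgCl2. Compound and probe were bound for 20 min at room temperature, then recombinant NF-kappaB p50 was added for a further 20 min. Samples were run on 6% polyacrylamide in 0.25× TBE at 200 V.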

K562 [21] = assay: Induction of apoptosis in human K562 cells assessed as live cells at 5 uM after 3 days by Annexin-V staining-based assay (reference value: 87.33%); assay type: functional
K562 [22] = assay: Induction of apoptosis in human K562 cells assessed as live cells at 10 uM after 3 days by Annexin-V staining-based assay (reference value: 87.33%); assay type: functional
K562 [23] = assay: Induction of apoptosis in human K562 cells assessed as early apoptotic cells at 5 uM after 3 days by Annexin-V staining-based assay (reference value: 5.41%); assay type: functional
K562 [24] = assay: Induction of apoptosis in human K562 cells assessed as early apoptotic cells at 10 uM after 3 days by Annexin-V staining-based assay (reference value: 5.41%); assay type: functional
K562 [25] = assay: Induction of apoptosis in human K562 cells assessed as late apoptotic cells at 5 uM after 3 days by Annexin-V staining-based assay (reference value: 5.96%); assay type: functional
K562 [26] = assay: Induction of apoptosis in human K562 cells assessed as late apoptotic cells at 10 uM after 3 days by Annexin-V staining-based assay (reference value: 5.96%); assay type: functional
K562 [27] = assay: Induction of apoptosis in human K562 cells assessed as dead cells at 5 uM after 3 days by Annexin-V staining-based assay (reference value: 1.29%); assay type: functional
K562 [28] = assay: Induction of apoptosis in human K562 cells assessed as dead cells at 10 uM after 3 days by Annexin-V staining-based assay (reference value: 1.29%); assay type: functional
K562 [29] = assay: Induction of apoptosis in human K562 cells assessed as apoptotic cells at 5 uM after 3 days by Annexin-V staining-based assay (reference value: 11.37%); assay type: functional
K562 [30] = assay: Induction of apoptosis in human K562 cells assessed as apoptotic cells at 10 uM after 3 days by Annexin-V staining-based assay (reference value: 11.37%); assay type: functional
[31] = Antioxidant activity assessed as superoxide anion radical scavenging by photochemiluminescence method relative to trolox; assay type: physicochemical
Summary of the method: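 Superoxide was generated photochemically from luminol under UV light (351 nm). Lag time (water-soluble, ACW) or integrated light emission over 180 s (lipid-soluble, ACL) was compared with a Trolox standard curve. Samples were centrifuged 5 min at 16000 g and diluted 1:40 in water (ACW) or methanol (ACL). Triplicate determinations.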

[32] = Antioxidant activity assessed as inhibition of AAPH-induced peroxyl radical generation by oxygen radical absorbance capacity assay relative to trolox; assay type: physicochemical
Summary of the method: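 Run at 37 °C and pH 7.4 with fluorescein (85 nM) as the probe and AAPH as the peroxyl radical source. Compounds were dissolved fresh in PBS. Fluorescence read at ex 485/em 538 nm every 5 min for up to 30 min after AAPH addition. Net area under the decay curve (blank minus sample) was calibrated against Trolox at 10–50 μM and given as Trolox equivalents.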

[33] = Antioxidant activity assessed as superoxide anion radical scavenging by photochemiluminescence method relative to trolox using formulation containing O/W; assay type: physicochemical
K562 [34] = assay: Antiproliferative activity against human K562 cells assessed as cell number after 3 days by Coulter counter; conditions: K562, 72 h

Chain of Nuclear factor NF-kappa-B complex (Homo sapiens) (P19838 whole entry, looked up): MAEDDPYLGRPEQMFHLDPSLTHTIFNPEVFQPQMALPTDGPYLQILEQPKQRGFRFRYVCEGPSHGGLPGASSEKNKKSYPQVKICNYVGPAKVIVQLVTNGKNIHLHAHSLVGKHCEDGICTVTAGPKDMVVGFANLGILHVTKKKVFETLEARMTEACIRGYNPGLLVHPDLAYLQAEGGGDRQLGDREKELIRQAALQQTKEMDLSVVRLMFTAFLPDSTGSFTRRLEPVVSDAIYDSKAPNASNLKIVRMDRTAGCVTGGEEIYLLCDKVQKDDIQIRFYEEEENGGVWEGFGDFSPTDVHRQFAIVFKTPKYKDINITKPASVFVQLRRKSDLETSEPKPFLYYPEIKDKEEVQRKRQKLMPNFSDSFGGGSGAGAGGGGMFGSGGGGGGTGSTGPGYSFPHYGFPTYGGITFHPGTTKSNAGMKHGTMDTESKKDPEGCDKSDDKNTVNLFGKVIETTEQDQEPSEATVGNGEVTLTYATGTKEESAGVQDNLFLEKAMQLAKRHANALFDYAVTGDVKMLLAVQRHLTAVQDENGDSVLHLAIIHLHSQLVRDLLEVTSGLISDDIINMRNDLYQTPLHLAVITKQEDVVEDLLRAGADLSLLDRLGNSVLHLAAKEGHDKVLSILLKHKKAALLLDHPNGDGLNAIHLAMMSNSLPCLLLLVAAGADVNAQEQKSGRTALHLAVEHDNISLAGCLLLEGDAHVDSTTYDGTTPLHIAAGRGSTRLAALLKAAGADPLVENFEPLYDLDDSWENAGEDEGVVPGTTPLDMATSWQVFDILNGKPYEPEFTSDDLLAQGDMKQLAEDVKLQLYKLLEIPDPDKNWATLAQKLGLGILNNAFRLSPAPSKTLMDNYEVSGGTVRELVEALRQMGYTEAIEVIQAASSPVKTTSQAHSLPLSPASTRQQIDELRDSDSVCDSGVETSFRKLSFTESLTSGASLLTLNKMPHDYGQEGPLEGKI
Chain of Nuclear factor NF-kappa-B complex (Homo sapiens) (Q00653 whole entry, looked up): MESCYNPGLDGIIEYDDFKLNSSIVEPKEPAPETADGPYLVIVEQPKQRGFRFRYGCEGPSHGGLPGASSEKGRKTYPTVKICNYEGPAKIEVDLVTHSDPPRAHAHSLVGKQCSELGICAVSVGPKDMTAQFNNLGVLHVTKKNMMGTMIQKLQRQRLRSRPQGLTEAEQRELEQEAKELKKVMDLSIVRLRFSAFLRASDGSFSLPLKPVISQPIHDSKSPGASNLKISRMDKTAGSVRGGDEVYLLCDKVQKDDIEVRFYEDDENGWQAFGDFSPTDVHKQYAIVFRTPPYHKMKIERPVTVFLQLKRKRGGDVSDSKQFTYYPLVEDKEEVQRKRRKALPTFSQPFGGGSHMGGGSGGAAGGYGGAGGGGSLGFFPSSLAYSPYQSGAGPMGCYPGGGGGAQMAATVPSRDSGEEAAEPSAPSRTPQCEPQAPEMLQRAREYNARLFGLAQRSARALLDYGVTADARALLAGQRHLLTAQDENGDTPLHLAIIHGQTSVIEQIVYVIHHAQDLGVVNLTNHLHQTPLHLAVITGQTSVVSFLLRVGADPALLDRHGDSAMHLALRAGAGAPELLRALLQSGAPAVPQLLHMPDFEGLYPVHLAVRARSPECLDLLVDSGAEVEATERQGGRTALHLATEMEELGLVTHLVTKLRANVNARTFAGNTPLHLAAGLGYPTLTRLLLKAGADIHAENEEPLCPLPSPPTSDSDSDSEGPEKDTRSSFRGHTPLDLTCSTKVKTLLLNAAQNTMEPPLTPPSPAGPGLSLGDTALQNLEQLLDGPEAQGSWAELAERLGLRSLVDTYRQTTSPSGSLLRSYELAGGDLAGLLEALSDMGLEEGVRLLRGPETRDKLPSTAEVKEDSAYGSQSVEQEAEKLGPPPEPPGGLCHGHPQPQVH
Chain of Nuclear factor NF-kappa-B complex (Homo sapiens) (Q04206 whole entry, looked up): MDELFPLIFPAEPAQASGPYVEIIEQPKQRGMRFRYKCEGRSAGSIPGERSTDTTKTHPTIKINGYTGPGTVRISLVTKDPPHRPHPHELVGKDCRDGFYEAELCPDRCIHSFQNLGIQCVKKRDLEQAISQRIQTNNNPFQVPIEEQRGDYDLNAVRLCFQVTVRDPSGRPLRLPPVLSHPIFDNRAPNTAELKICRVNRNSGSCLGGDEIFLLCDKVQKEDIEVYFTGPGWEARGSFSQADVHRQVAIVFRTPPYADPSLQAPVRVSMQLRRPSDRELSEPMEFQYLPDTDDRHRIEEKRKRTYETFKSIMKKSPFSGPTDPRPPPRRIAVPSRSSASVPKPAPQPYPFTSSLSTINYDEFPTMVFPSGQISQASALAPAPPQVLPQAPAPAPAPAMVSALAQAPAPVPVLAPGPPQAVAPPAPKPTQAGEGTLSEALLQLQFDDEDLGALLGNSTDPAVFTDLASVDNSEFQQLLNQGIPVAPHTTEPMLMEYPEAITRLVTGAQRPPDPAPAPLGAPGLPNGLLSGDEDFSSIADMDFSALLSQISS

Structure (SMILES): CCC(=O)O[C@@H]1[C@@H](OC(=O)CC)[C@H](C)O[C@@H](OC[C@H]2O[C@@H](Oc3c(-c4ccc(O)c(O)c4)oc4cc(O)cc(O)c4c3=O)[C@H](OC(=O)CC)[C@@H](OC(=O)CC)[C@@H]2OC(=O)CC)[C@@H]1OC(=O)CC
- logP at 0.5 h [1]: 1.09
- growth inhibition (GI) (Epidermophyton floccosum [2]): inactive
- inhibition of growth at 20 µg/mL (Trichophyton rubrum [3]): 3.5%
- inhibition of growth at 20 µg/mL (Trichophyton tonsurans [4]): 5.4%
- inhibition of growth at 20 µg/mL (Trichophyton violaceum [5]): 10.7%
- inhibition of growth at 20 µg/mL [6]: 0%
- inhibition of growth at 20 µg/mL (Nannizzia gypsea [7]): 5.4%
- inhibition of growth at 20 µg/mL (Paraphyton cookei [8]): 0.6%
- growth inhibition (GI) [9]: inactive
- inhibition of growth at 20 µg/mL (Nannizzia gypsea [10]): 1.9%
- growth inhibition (GI) (Epidermophyton floccosum [11]): inactive
- inhibition of growth at 100 µg/mL (Trichophyton rubrum [12]): 4.3%
- inhibition of growth at 100 µg/mL (Trichophyton tonsurans [13]): 17.8%
- inhibition of growth at 100 µg/mL (Trichophyton violaceum [14]): 15.8%
- inhibition of growth at 100 µg/mL [15]: 5.7%
- inhibition of growth at 100 µg/mL (Nannizzia gypsea [16]): 9.9%
- inhibition of growth at 100 µg/mL (Paraphyton cookei [17]): 3.5%
- growth inhibition (GI) [18]: 0%
- inhibition of growth at 100 µg/mL (Nannizzia gypsea [19]): 7.9%
- inhibition [20]: Active
- Activity (K562 [21]): 79.75%
- Activity (K562 [22]): 71.2%
- Activity (K562 [23]): 12.35%
- Activity (K562 [24]): 11.64%
- Activity (K562 [25]): 5.35%
- Activity (K562 [26]): 15.82%
- Activity (K562 [27]): 2.55%
- Activity (K562 [28]): 1.34%
- Activity (K562 [29]): 17.7%
- Activity (K562 [30]): 27.46%
- Activity [31]: 1232.67 µmol/g
- Activity [32]: 728.61 µmol/g
- Activity [33]: 3.81 µmol/g
- IC50 (K562 [34]): 7.17 µM
